# Laboratory results as given in article PMC8640676 (Journal of Pesticide Science, 2021).
# Key:
# [1] = Toxicokinetics in plasma, rat 90-day study; assay type: in vivo; conditions: for AUC(0-t) / Cmax: rat, plasma, po
# [2] = Toxicokinetics in plasma, mouse 90-day study; assay type: in vivo; conditions: for AUC(0-t) / Cmax: mouse, plasma, po
# [3] = Toxicokinetics in plasma, dog 90-day study; assay type: in vivo; conditions: for Cmax: beagle, dog, plasma, po
# [4] = In vitro metabolism study in liver microsomes; assay type: in vitro ADME; conditions: rat liver microsomes
# [5] = In vitro metabolism study in liver microsomes; assay type: in vitro ADME; conditions: mouse liver microsomes
# [6] = In vitro metabolism study in liver microsomes; assay type: in vitro ADME; conditions: human liver microsomes
# [7] = molecular target: T1, protoporphyrinogen oxidase (PPO) (Mus musculus, UniProt P51175); test: PPO-inhibition assay, mouse liver mitochondrial fraction; assay type: biochemical
# T1 sequence (P51175 1-477): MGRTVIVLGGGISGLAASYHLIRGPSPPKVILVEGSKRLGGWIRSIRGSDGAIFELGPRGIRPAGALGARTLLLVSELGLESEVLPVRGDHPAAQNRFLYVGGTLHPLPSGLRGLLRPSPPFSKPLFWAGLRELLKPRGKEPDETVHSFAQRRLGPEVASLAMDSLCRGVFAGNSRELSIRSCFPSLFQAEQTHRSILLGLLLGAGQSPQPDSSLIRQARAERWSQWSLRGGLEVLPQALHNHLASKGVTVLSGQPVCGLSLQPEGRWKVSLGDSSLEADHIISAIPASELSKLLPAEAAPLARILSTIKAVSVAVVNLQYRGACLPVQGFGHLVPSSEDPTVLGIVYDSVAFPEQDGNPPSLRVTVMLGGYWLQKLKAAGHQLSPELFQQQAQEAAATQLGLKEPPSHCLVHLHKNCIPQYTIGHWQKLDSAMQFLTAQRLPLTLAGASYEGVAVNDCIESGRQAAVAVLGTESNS
# Method in brief: (§1)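 Liver mitochondria came from pooled SD rats and humans, or were freshly kit-isolated from Crl:CD1 mice and TOYO beagles. They were used at 0.2 mg protein/mL in 100 mM Tris-HCl pH 7.5 with 0.1% Triton-X, 1 mM EDTA and 40 mM ascorbate, preincubated 10 min at 37°C, then given 0.5 µM protoporphyrinogen IX. PPIX fluorescence (ex 410/em 630 nm) was read for 60 min at 37°C. Heat-killed mitochondria gave the background, and IC50 came from 4-parameter fits over 3 runs.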
# [8] = molecular target: T2, protoporphyrinogen oxidase (PPO) (Rattus norvegicus, UniProt D3ZVN7); test: PPO-inhibition assay, rat liver mitochondrial fraction; assay type: biochemical
# T2 sequence (D3ZVN7 1-488): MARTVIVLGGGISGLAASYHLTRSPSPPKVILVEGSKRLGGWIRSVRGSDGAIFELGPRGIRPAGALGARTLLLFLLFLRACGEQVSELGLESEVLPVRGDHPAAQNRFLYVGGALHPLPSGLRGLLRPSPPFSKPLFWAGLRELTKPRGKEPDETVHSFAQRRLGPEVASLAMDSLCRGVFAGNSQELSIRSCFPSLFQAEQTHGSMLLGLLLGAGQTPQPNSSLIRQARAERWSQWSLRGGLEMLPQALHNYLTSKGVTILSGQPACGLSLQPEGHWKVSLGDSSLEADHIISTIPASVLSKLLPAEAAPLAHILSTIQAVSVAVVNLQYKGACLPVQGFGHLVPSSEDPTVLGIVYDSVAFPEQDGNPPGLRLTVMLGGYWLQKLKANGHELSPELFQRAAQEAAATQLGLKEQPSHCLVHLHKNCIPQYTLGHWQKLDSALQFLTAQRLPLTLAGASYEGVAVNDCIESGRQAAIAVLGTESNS
# Method in brief: as §1
# [9] = molecular target: T3, protoporphyrinogen oxidase (PPO) (Canis lupus familiaris, UniProt A0A8I3Q7Z3); test: PPO-inhibition assay, dog liver mitochondrial fraction; assay type: biochemical
# T3 sequence (A0A8I3Q7Z3 1-480): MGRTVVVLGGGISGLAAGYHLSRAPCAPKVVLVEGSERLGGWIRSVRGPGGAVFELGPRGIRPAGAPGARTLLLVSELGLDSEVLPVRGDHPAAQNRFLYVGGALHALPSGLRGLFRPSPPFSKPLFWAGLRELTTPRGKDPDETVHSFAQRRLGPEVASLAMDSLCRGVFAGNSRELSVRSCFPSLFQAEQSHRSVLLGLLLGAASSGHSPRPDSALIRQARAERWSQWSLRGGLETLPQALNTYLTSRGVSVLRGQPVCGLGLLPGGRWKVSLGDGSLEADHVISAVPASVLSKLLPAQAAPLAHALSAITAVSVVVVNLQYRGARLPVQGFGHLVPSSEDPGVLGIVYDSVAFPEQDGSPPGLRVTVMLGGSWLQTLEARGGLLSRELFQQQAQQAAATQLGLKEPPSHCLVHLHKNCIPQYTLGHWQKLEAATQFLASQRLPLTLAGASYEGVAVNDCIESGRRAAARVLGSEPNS
# Method in brief: as §1
# [10] = molecular target: T4, protoporphyrinogen oxidase (PPO) (Homo sapiens, UniProt P50336); test: PPO-inhibition assay, human liver mitochondrial fraction; assay type: biochemical
# T4 sequence (P50336 1-477): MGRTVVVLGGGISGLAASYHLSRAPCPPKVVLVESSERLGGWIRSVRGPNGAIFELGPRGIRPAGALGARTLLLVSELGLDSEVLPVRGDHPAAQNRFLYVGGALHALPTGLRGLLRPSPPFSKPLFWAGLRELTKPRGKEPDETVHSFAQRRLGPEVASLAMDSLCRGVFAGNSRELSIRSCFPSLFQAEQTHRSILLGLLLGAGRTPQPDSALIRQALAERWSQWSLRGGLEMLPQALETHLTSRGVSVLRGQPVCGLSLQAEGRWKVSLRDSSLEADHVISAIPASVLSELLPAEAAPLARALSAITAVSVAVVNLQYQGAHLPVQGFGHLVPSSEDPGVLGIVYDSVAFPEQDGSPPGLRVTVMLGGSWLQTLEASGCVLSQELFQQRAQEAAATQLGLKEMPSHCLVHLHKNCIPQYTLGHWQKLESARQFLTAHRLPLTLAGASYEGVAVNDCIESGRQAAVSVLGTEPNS
# Method in brief: as §1
# [11] = system: cryopreserved primary hepatocytes of SD rats; test: Hepatocyte uptake assay; assay type: in vitro ADME, rat; conditions: rats vs humans
# [12] = system: cryopreserved primary hepatocytes of humans; test: Hepatocyte uptake assay; assay type: in vitro ADME; conditions: human hepatocytes (both genders), 5 µM, 37°C minus 4°C
# [13] = 90-day subchronic toxicity study with epyrifenacil in rats; assay type: in vivo, rat; conditions: Crl:CD(SD), rat, in vivo, oral
# Method in brief: (§2)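 Crl:CD(SD) rats, 10 per sex per group, had free access to diet containing 0 (basal diet), 50, 300 or 800 ppm for 90 consecutive days. TK satellite groups held 4 rats per sex. The study was run to test guidelines under GLP.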
# [14] = system: Crl:CD(SD) rats; test: as above; assay type: in vivo, rat
# Method in brief: as §2
# [15] = 90-day subchronic toxicity study with epyrifenacil in mice; assay type: in vivo; conditions: Crl:CD1(ICR), mouse, in vivo, oral
# Method in brief: (§3)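 Crl:CD1(ICR) mice, 10 per sex per group, had free access to diet containing 0 (basal diet), 5, 25 or 100 ppm for 90 consecutive days. TK satellite groups held 24 mice per sex. The study was run to test guidelines under GLP.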
# [16] = system: Crl:CD1(ICR) mice; test: as above; assay type: in vivo; conditions: mouse, 90-day study
# Method in brief: as §3
# [17] = 90-day subchronic toxicity study with epyrifenacil in dogs; assay type: in vivo, dog; conditions: beagle, dog, in vivo, oral
# Method in brief: (§4)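 Beagles, 4 per sex per group, were dosed orally with gelatin capsules at 0, 100, 300 or 1000 mg/kg/day for 90 consecutive days. The study was run to test guidelines under GLP.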
# [18] = system: Beagle dogs; test: as above; assay type: in vivo, dog
# Method in brief: as §4
# [19] = Incubation of epyrifenacil without microsomal fractions; assay type: in vitro ADME; conditions: 30 min of incubation
# [20] = female, Crl:CD(SD), 19 mg/kg bw/day
# [21] = male, Crl:CD(SD), 3 mg/kg bw/day
# [22] = female, Crl:CD1(ICR), 4.1 mg/kg bw/day
smiles,measurement,setting,value
"Cn1c(C(F)(F)F)cc(=O)n(-c2cc(Oc3cccnc3OCC(=O)O)c(Cl)cc2F)c1=O [S-3100-CA, (3-{2-chloro-4-fluoro-5-[1,2,3,6-tetrahydro-3-methyl-2,6-dioxo-4-(trifluoromethyl)pyrimidin-1-yl]phenoxy}pyridin-2-yloxy)acetic acid]","AUC0–24 of S-3100-CA at NOAEL, fold change vs. corresponding mouse value",[1]; female rats vs female mice,2.2 fold
same,"Cmax of S-3100-CA at NOAEL, fold change vs. corresponding mouse value",[1]; female rats vs female mice,2.0 fold
same,AUC(0-t),[1]; [20],5020 ng·h/mL
same,Cmax,[1]; [20],266 ng/mL
same,AUC(0-t),"[1]; female, Crl:CD(SD), 50 ppm",879 ng·h/mL
same,Cmax,"[1]; female, 50 ppm in diet",46.5 ng/mL
same,AUC(0-t),"[1]; female, 300 ppm in diet",5020 ng·h/mL
same,Cmax,"[1]; female, 300 ppm in diet",266 ng/mL
same,AUC(0-t),"[1]; female, 800 ppm in diet",13200 ng·h/mL
same,Cmax,"[1]; female, 800 ppm in diet",756 ng/mL
same,"Cmax of S-3100-CA at NOAEL, fold change vs. corresponding mouse value",[1]; male rats vs male mice,1.6 fold
same,AUC(0-t),[1]; [21],467 ng·h/mL
same,Cmax,[1]; [21],20.7 ng/mL
same,AUC(0-t),"[1]; male, Crl:CD(SD), 50 ppm",467 ng·h/mL
same,Cmax,"[1]; male, Crl:CD(SD), 50 ppm",20.7 ng/mL
same,AUC(0-t),"[1]; male, 300 ppm in diet",4010 ng·h/mL
same,Cmax,"[1]; male, 300 ppm in diet",248 ng/mL
same,AUC(0-t),[2]; [22],2240 ng·h/mL
same,Cmax,[2]; [22],135 ng/mL
same,AUC(0-t),"[2]; female, 5 ppm in diet",403 ng·h/mL
same,Cmax,"[2]; female, 5 ppm in diet",22.7 ng/mL
same,AUC(0-t),"[2]; female, 25 ppm in diet",2240 ng·h/mL
same,Cmax,"[2]; female, 25 ppm in diet",135 ng/mL
same,AUC(0-t),"[2]; female, 100 ppm in diet",14800 ng·h/mL
same,Cmax,"[2]; female, 100 ppm in diet",860 ng/mL
same,Cmax,"[2]; male, Crl:CD1(ICR), 0.7 mg/kg bw/day",12.8 ng/mL
same,Cmax,"[2]; male, 5 ppm in diet",12.8 ng/mL
same,AUC(0-t),"[2]; male, 25 ppm in diet",4580 ng·h/mL
same,Cmax,"[2]; male, 25 ppm in diet",64.9 ng/mL
same,AUC(0-t),"[2]; male, 100 ppm in diet",10100 ng·h/mL
same,Cmax,"[2]; male, 100 ppm in diet",550 ng/mL
same,"AUC0–24 of S-3100-CA at NOAEL, fold change vs. corresponding mouse value",[3]; female dogs vs female mice,23 fold
same,"Cmax of S-3100-CA at NOAEL, fold change vs. corresponding mouse value",[3]; female dogs vs female mice,42 fold
same,Cmax,"[3]; female, 300 mg/kg bw/day",5650 ng/mL
same,Cmax,"[3]; female, 300 mg/kg/day",5650 ng/mL
same,"Cmax of S-3100-CA at NOAEL, fold change vs. corresponding mouse value",[3]; male dogs vs male mice,74 fold
same,Cmax,"[3]; male, 100 mg/kg bw/day",947 ng/mL
same,Cmax,"[3]; male, 100 mg/kg/day",947 ng/mL
same,"S-3100-CA detected as major metabolite, share of the applied radioactivity",[4]; [14C]epyrifenacil 10 µM,no less than 80%
same,"S-3100-CA detected as major metabolite, share of the applied radioactivity",[5]; [14C]epyrifenacil 10 µM,no less than 80%
same,"S-3100-CA detected as major metabolite, share of the applied radioactivity",[6]; [14C]epyrifenacil 10 µM,no less than 80%
same,IC50,[7],0.9 ± 0.3 nM
same,IC50,[8],1.5 ± 0.36 nM
same,IC50,[9],11.1 ± 3.12 nM
same,IC50,[10],12.5 ± 2.08 nM
same,"Hepatocyte uptake, times greater in rats than in humans",[11],2 times
same,Active uptake rate into hepatocytes,[12],3.83 µL/10^6 cells/min
"CCOC(=O)COc1ncccc1Oc1cc(-n2c(=O)cc(C(F)(F)F)n(C)c2=O)c(F)cc1Cl [epyrifenacil, ethyl[(3-{2-chloro-4-fluoro-5-[3-methyl-2,6-dioxo-4-(trifluoromethyl)-3,6-dihydropyrimidin-1(2H)-yl]phenoxy}pyridin-2-yl)oxy]acetate]",NOAEL at 90 days,[13]; female,19 mg/kg/day
same,NOAEL at 90 days,[13]; male,3 mg/kg/day
same,"NOAEL, fold change vs. corresponding mouse value",[14]; female rats vs female mice,4.6 fold
same,"NOAEL, fold change vs. corresponding mouse value",[14]; male rats vs male mice,4.3 fold
same,Major adverse findings,"[14]; rat, 90-day study","Hepatocyte injury caused by porphyrin accumulation, hepatocellular hypertrophy, anemia"
same,NOAEL at 90 days,[15]; female,4.1 mg/kg/day
same,NOAEL at 90 days,[15]; male,0.7 mg/kg/day
same,Major adverse findings,[16],"Hepatocyte injury caused by porphyrin accumulation, hepatocellular hypertrophy, anemia"
same,NOAEL at 90 days,[17]; female,300 mg/kg/day
same,NOAEL at 90 days,[17]; male,100 mg/kg/day
same,Major adverse findings,"[18]; dog, 90-day study","Increased glycogen associated with increased ALP, anemia"
same,"NOAEL, fold change vs. corresponding mouse value",[18]; female dogs vs female mice,73 fold
same,"NOAEL, fold change vs. corresponding mouse value",[18]; male dogs vs male mice,143 fold
same,Parent epyrifenacil detected in plasma,"[1]; rats, 90-day dietary administration (data not shown)",no measurable amount
same,Parent epyrifenacil detected in plasma,"[2]; mice, 90-day dietary administration (data not shown)",no measurable amount
same,Parent epyrifenacil detected in plasma,"[3]; dog plasma, 90-day oral capsule administration",not more than 0.04 µg/mL
same,Time within which epyrifenacil almost disappeared,"[4]; 10 µM, NADPH, 37°C",≤ 5 min
same,Time within which epyrifenacil almost disappeared,"[5]; 10 µM, NADPH, 37°C",≤ 5 min
same,Time within which epyrifenacil almost disappeared,"[6]; 10 µM, NADPH, 37°C",≤ 5 min
same,IC50,[7],2.2 ± 0.03 nM
same,IC50,[8],2.6 ± 0.05 nM
same,IC50,[9],7.6 ± 0.18 nM
same,IC50,[10],10.2 ± 0.66 nM
same,Non-enzymatic degradation,[19],did not present any degradants
